Data published in ChEMBL document CHEMBL1122333, “Synthesis and biological activities of the Z isomers of carbapenem antibiotics” (J Med Chem, 1983).

Experiments:
Staphylococcus aureus [1] = assay: Tested for minimum inhibitory concentration against Staphylococcus aureus 1840 on ampicillin at a concentration of 0.1 ug/mL into the agar plate; format: functional
Escherichia coli [2] = assay: Tested for inhibition of intraperitoneal infection against Escherichia coli O-111; format: functional
Outline: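 Protection assay run in Slc:ICR mice. ED50 was calculated by the Reed and Muench method from survival recorded 5 days after infection.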

Serratia marcescens [3] = assay: Tested for minimum inhibitory concentration against Serratia marcescens 12648 on cefotiam at a concentration of 0.1 ug/mL into the agar plate
Staphylococcus aureus [4] = assay: Tested for beta-lactamase inhibitory activity of the 5,6-cis-carbapenem antibiotic on penicillinase against Staphylococcus aureus 1840; format: functional, organism-based; conditions: read-out: I50
Proteus vulgaris [5] = assay: Tested for minimum inhibitory concentration against Proteus vulgaris GN4815 on cefotiam at a concentration of 0.1 ug/mL into the agar plate
Proteus vulgaris [6] = assay: beta-lactamase inhibitory activity of the 5,6-cis-carbapenem antibiotic on cephalosporinase against Proteus vulgaris GN4413; format: functional, organism-based; conditions: for IC50: Proteus vulgaris, read-out: I50
Klebsiella pneumoniae [7] = assay: Tested for minimum inhibitory concentration against Klebsiella pneumoniae TN1655 on ampicillin at a concentration of 0.1 ug/mL into the agar plate; format: functional
[8] = (§1) Half-life of 10% mouse kidney homogenate is tested; format: ADME; conditions: 10% mouse kidney homogenate
Outline: (§2)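 Carbapenem at 50 μg/mL incubated in 10% mouse kidney homogenate at 30 °C to assess stability to mouse renal enzyme(s).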

Klebsiella pneumoniae [9] = assay: Tested for beta-lactamase inhibitory activity of the 5,6-cis-carbapenem antibiotic on penicillinase against Klebsiella pneumoniae TN1698; format: functional, organism-based; conditions: for IC50: Klebsiella pneumoniae, read-out: I50
Serratia marcescens [10] = assay: beta-lactamase inhibitory activity of the 5,6-cis-carbapenem antibiotic on cephalosporinase against Serratia marcescens TN81; format: functional, organism-based, serratia marcesc; conditions: for IC50: Serratia marcescens, read-out: I50
Serratia marcescens [11] = assay: Tested for minimum inhibitory concentration against Serratia marcescens IFO 12648; format: functional
Outline: (§3)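 Agar dilution MIC on Trypticase soy agar. Each plate was inoculated with one loopful of a 10^8 cfu/mL bacterial suspension.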

[12] = test system: Acinetobacter calcoaceticus; assay: Minimum inhibitory concentration against Acinetobacter calcoacet IFO 13006; format: functional
Outline: (§4)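 MIC by agar dilution on Trypticase soy agar. Inoculum was one loopful of a 10^8 cfu/mL bacterial suspension.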

Klebsiella pneumoniae [13] = assay: Tested for minimum inhibitory concentration against Klebsiella pneumoniae DT; format: functional; outline: as §3
Proteus mirabilis = assay: Tested for minimum inhibitory concentration against […] IFO 3849; format: functional; outline: as §3
Proteus vulgaris [14] = assay: Tested for minimum inhibitory concentration against Proteus vulgaris IFO 3988; format: functional; outline: as §4
Morganella morganii = assay: Tested for minimum inhibitory concentration against […] IFO 3168; format: functional; outline: as §3
Escherichia coli [15] = assay: Tested for minimum inhibitory concentration against Escherichia coli O-111; format: functional; outline: as §4
Proteus vulgaris [16] = assay: Minimum inhibitory concentration against Proteus vulgaris GN4815 on cefotiam at a concentration of 0.1 ug/mL into the agar plate
Pseudomonas aeruginosa = assay: Tested for minimum inhibitory concentration against Pseudomonas aeruginosa IFO 3455; format: functional; outline: as §3
Citrobacter freundii = assay: Tested for minimum inhibitory concentration against […] IFO 12681; format: functional; outline: as §3
Escherichia coli [17] = assay: Tested for minimum inhibitory concentration against Escherichia coli T-7; format: functional; outline: as §3
Enterobacter cloacae = assay: Tested for minimum inhibitory concentration against […] IFO 12937; format: functional; outline: as §3
Staphylococcus aureus [18] = assay: Tested for minimum inhibitory concentration against Staphylococcus aureus 308 A-1; format: functional; outline: as §3
Mus musculus = organism: Mus musculus; assay: as §1; format: ADME; conditions: in vitro; outline: as §2
Proteus vulgaris [19] = assay: tested for minimum inhibitory concentration against Proteus vulgaris GN4815 on cefotiam at a concentration of 0.1 ug/mL into the agar plate
Klebsiella pneumoniae [20] = assay: Tested for minimum inhibitory concentration against Klebsiella pneumoniae TN1655 on ampicillin at a concentration of 0.1 ug/mL into the agar plate
[21] = tested for minimum inhibitory concentration against […] 12486 on ampicillin at a concentration of 0.1 ug/mL into the agar plate; format: functional
[22] = Escherichia coli, ip, read-out: ED50
[23] = Acinetobacter calcoaceticus, IFO 13006, read-out: MIC
[24] = Pseudomonas aeruginosa, IFO 3455, read-out: MIC

Structure (SMILES) | MIC (Staphylococcus aureus [1]) | ED50 (Escherichia coli [2]; [22]) | MIC (Serratia marcescens [3]) | IC50 (Staphylococcus aureus [4]) | IC50 (Proteus vulgaris [6]) | MIC (Klebsiella pneumoniae [7]) | half-life [8] | IC50 (Klebsiella pneumoniae [9]) | IC50 (Serratia marcescens [10]) | MIC (Proteus vulgaris [16]) | other results
CC(=O)[N-]/C=C/SC1=C(C(=O)[O-])N2C(=O)[C@@H](C(C)O)[C@H]2C1.[Na+].[Na+] (some centres undefined) | 1.56 µg/mL | 17.7 mg/kg | 25 µg/mL | 0.065 µg/mL | 1.5 µg/mL | 100 µg/mL | 40 min | 320 ng/mL | 0.0011 µg/mL |  | MIC (Proteus vulgaris [5]): 400 µg/mL
CC(=O)N/C=C\[S+]([O-])C1=C(C(=O)[O-])N2C(=O)[C@@H](C(C)(C)O)[C@H]2C1.[Na+] (stereo in doubt; 11) | 6.25 µg/mL |  | 12.5 µg/mL |  |  | 3.13 µg/mL |  |  |  |  | MIC (Serratia marcescens [11]): 3.13 µg/mL; MIC [12, 23]: 50 µg/mL; MIC (Klebsiella pneumoniae [13]): 3.13 µg/mL; MIC (Proteus mirabilis): 12.5 µg/mL; MIC (Proteus vulgaris [14]): 25 µg/mL; MIC (Morganella morganii): 12.5 µg/mL; I50 (Proteus vulgaris [6]): 1.1 ng/mL; MIC (Escherichia coli [15]): <0.1 µg/mL; I50 (Klebsiella pneumoniae [9]): 3.8 ng/mL; I50 (Serratia marcescens [10]): 0.34 ng/mL
CC(=O)N/C=C/[S+]([O-])C1=C(C(=O)[O-])N2C(=O)[C@@H](C(C)(C)OS(=O)(=O)[O-])[C@H]2C1.[Na+].[Na+] (some centres undefined) |  | > 100 mg/kg | 6.25 µg/mL | 0.21 µg/mL | 0.00037 µg/mL | 6.25 µg/mL | 37 min | 5.2 ng/mL |  | 1.56 µg/mL | MIC (Serratia marcescens [11]; Serratia marcescens, IFO 12648, read-out: MIC): 12.5 µg/mL; I50 (Serratia marcescens [10]): 55 ng/mL
CC(=O)N/C=C\SC1=C(C(=O)[O-])N2C(=O)[C@@H](C(C)(C)OS(=O)(=O)[O-])[C@H]2C1.[Na+].[Na+] | 50 µg/mL | > 50 mg/kg | 25 µg/mL | 1 µg/mL | 0.0038 µg/mL | 50 µg/mL | 19 min | 28 ng/mL | 0.051 µg/mL | 1.56 µg/mL | 
CC(=O)N/C=C/SC1=C(C(=O)[O-])N2C(=O)[C@@H](C(C)(C)O)[C@H]2C1.[Na+] |  | > 50 mg/kg |  |  |  |  | 8 min |  |  |  | 
CC(=O)N/C=C\[S+]([O-])C1=C(C(=O)[O-])N2C(=O)[C@@H](C(C)(C)OS(=O)(=O)[O-])[C@H]2C1.[Na+].[Na+] (some centres undefined) | 50 µg/mL | > 50 mg/kg | 12.5 µg/mL | 0.24 µg/mL | 0.00055 µg/mL | 3.13 µg/mL |  | 1 ng/mL | 0.018 µg/mL | 0.78 µg/mL | 
CC(=O)N/C=C/SC1=C(C(=O)[O-])N2C(=O)[C@@H](C(C)O)[C@H]2C1.[Na+] (some centres undefined) |  | > 50 mg/kg |  |  |  |  | 12 min |  |  |  | MIC (Pseudomonas aeruginosa; [24]): 100 µg/mL; MIC [12, 23]: 3.13 µg/mL; MIC (Proteus vulgaris [14]; Proteus vulgaris, IFO 3988, read-out: MIC): 3.13 µg/mL; MIC (Escherichia coli [15]; Escherichia coli, read-out: MIC): 0.39 µg/mL
CC(=O)N/C=C/SC1=C(C(=O)[O-])N2C(=O)[C@@H](C(C)OS(=O)(=O)[O-])[C@H]2C1.[Na+].[Na+] (some centres undefined) |  | > 50 mg/kg |  |  |  |  | 21 min |  |  |  | MIC (Pseudomonas aeruginosa; [24]): 3.13 µg/mL
CC(=O)N/C=C/[S+]([O-])C1=C(C(=O)[O-])N2C(=O)[C@@H](C(C)(C)O)[C@H]2C1.[Na+] (stereo in doubt; 2) |  |  |  |  |  |  |  |  |  |  | MIC (Citrobacter freundii): 0.2 µg/mL; ED50 (Escherichia coli [2]): 20 mg/kg; MIC (Proteus vulgaris [14]): 3.13 µg/mL; MIC (Escherichia coli [15]): <0.1 µg/mL
CC(=O)N/C=C\[S+]([O-])C1=C(C(=O)[O-])N2C(=O)[C@@H](C(C)(C)O)[C@H]2C1.[Na+] (stereo in doubt; 22) |  |  |  | 0.59 µg/mL |  |  |  |  |  |  | MIC (Citrobacter freundii): 12.5 µg/mL; MIC (Escherichia coli [17]): 25 µg/mL; MIC (Serratia marcescens [11]): 25 µg/mL; MIC (Enterobacter cloacae): 50 µg/mL; MIC (Klebsiella pneumoniae [13]): 12.5 µg/mL; MIC (Proteus mirabilis): 50 µg/mL; MIC (Proteus vulgaris [14]): 100 µg/mL; MIC (Morganella morganii): 100 µg/mL; I50 (Proteus vulgaris [6]): 14 ng/mL; MIC (Staphylococcus aureus [18]): 3.13 µg/mL; T1/2 (Mus musculus): > 250 min; I50 (Klebsiella pneumoniae [9]): 110 ng/mL; I50 (Serratia marcescens [10]): 3.3 ng/mL
CC(=O)N/C=C/SC1=C(C(=O)[O-])N2C(=O)[C@@H](C(C)(C)OS(=O)(=O)[O-])[C@H]2C1.[Na+].[Na+] |  | > 50 mg/kg |  |  |  |  | 7 min |  |  |  | 
CC(=O)N/C=C\[S+]([O-])C1=C(C(=O)[O-])N2C(=O)[C@@H](C(C)O)[C@H]2C1.[Na+] (some centres undefined) | 6.25 µg/mL |  |  | 0.00055 µg/mL | 0.019 µg/mL |  |  | 2.4 ng/mL | 0.00029 µg/mL |  | MIC (Proteus vulgaris [19]): 400 µg/mL; MIC (Klebsiella pneumoniae [20]): 100 µg/mL
CC(=O)N/C=C/[S+]([O-])C1=C(C(=O)[O-])N2C(=O)[C@@H](C(C)(C)O)[C@H]2C1.[Na+] (stereo in doubt; 20) |  | 28.1 mg/kg |  | 0.54 µg/mL | 0.0028 µg/mL |  |  | 80 ng/mL | 0.00078 µg/mL |  | MIC (Citrobacter freundii): 3.13 µg/mL; MIC (Pseudomonas aeruginosa): 25 µg/mL; MIC (Escherichia coli [17]): 25 µg/mL; MIC [12]: 12.5 µg/mL; MIC (Enterobacter cloacae): 25 µg/mL; MIC (Proteus mirabilis): 12.5 µg/mL; MIC (Proteus vulgaris [14]): 12.5 µg/mL; MIC (Morganella morganii): 25 µg/mL; MIC (Staphylococcus aureus [18]): 3.13 µg/mL
CC(=O)N/C=C\[S+]([O-])C1=C(C(=O)[O-])N2C(=O)[C@@H](C(C)OS(=O)(=O)[O-])[C@H]2C1.[Na+].[Na+] (some centres undefined) | 50 µg/mL |  | 25 µg/mL | 0.0034 µg/mL | 0.00016 µg/mL |  |  | 0.08 ng/mL | 0.00034 µg/mL | 50 µg/mL | 
CC(=O)N/C=C\SC1=C(C(=O)[O-])N2C(=O)[C@@H](C(C)OS(=O)(=O)[O-])[C@H]2C1.[Na+].[Na+] (some centres undefined) |  | > 50 mg/kg |  | 0.014 µg/mL | 0.00035 µg/mL | 25 µg/mL | 42 min | 1.8 ng/mL | 0.001 µg/mL | 1.56 µg/mL | MIC [21]: 12.5 µg/mL
CC(=O)N/C=C\SC1=C(C(=O)[O-])N2C(=O)[C@@H](C(C)(C)O)[C@H]2C1.[Na+] | 12.5 µg/mL | > 50 mg/kg | 12.5 µg/mL |  | 0.017 µg/mL | 100 µg/mL | 19 min | 220 ng/mL | 0.0053 µg/mL | 25 µg/mL | 
